Assay results of several laboratories.
Lines come from different studies, so protocols differ. ≈ marks a conversion by molar mass, not a printed value.

| SMILES | tested on | assay | system | setting | quantity | result |
| --- | --- | --- | --- | --- | --- | --- |
| O=C1CCc2cc(-c3cccc(OC(=O)[C@H]4[C@H](c5ccccc5)[C@@H](C(=O)O)[C@H]4c4ccccc4)c3)ccc2N1 | WI-38 | cell growth or viability, MTT | – | – | IC50 | 77 µM |
| C#Cc1ccc(C(=O)NN=Cc2c(O)cccc2C#C)cc1 | Cryptococcus neoformans | microbial growth, broth dilution | – | pH 7.4 | MIC80 | 0.015 µg/mL (≈ 0.052 µM) |
| COc1cnc(OC)n2nc(NS(=O)(=O)c3c(OCC(F)F)cccc3C(F)(F)F)nc12 | HaCaT | cell growth or viability, CCK-8 | – | 6.25 µM, 72 h | inhibition | 0.85% |
| O=C1CCP(c2ccccc2)CC1 | HaCaT | cell growth or viability, MTT | – | 72 h | IC50 | 73.3 µM |
| C#Cc1ccc(C=NNC(=O)c2ccc(Br)c(O)c2)c(O)c1 | Cryptococcus neoformans | microbial growth, broth dilution | – | pH 7.4 | MIC80 | 1 µg/mL (≈ 2.78 µM) |
| CC[C@H](C)C[C@H](C)CCCCCCCCC(=O)N[C@H]1C[C@@H](O)[C@@H](NCCN)NC(=O)[C@@H]2[C@@H](O)CCN2C(=O)[C@H]([C@H](O)CCN)NC(=O)[C@H]([C@H](O)[C@@H](O)c2ccc(O)cc2)NC(=O)[C@@H]2C[C@@H](O)CN2C(=O)[C@H]([C@@H](C)O)NC1=O | Nakaseomyces glabratus | microbial killing, broth dilution | ATCC15126 | 48 h | MFC | 0.5 µg/mL (≈ 0.457 µM) |
| N.N.[Cl][Pt][Cl] | Daudi | cell growth or viability, ATP luminescence | – | 72 h | IC50 | 0.86 µM |
| C#Cc1cccc(O)c1C=NNC(=O)c1ccc(COC)cc1 | Cryptococcus neoformans | microbial growth, broth dilution | – | pH 7.4 | MIC80 | 0.06 µg/mL (≈ 0.195 µM) |
| S=P1(c2ccccc2)CCCCC1 | HaCaT | cell growth or viability, MTT | – | 72 h | IC50 | > 100 µM |
| O=C/C=C/c1ccccc1 | Bacillus subtilis | microbial growth, well diffusion | MTCC121 | 1000 µg/mL, 18 h | inhibition zone | 8 mm |
| O=C1CCP(=S)(c2ccccc2)CC1 | HaCaT | cell growth or viability, MTT | – | 72 h | IC50 | 14.2 µM |
| C#Cc1ccc(C=NNC(=O)c2ccc(COCC)cc2)c(O)c1 | Cryptococcus neoformans | microbial growth, broth dilution | – | pH 7.4 | MIC80 | 0.015 µg/mL (≈ 0.0465 µM) |
